Results reported in ChEMBL document CHEMBL4017520, “Discovery, Structure-Activity Relationship, and Antiparkinsonian Effect of a Potent and Brain-Penetrant Chemical Series of Positive Allosteric Modulators of Metabotropic Glutamate Receptor 4” (J Med Chem, 2017).
Calls of active or inactive are those of the source. The calls are words filed in the database; no cut-off is given here.

Assays:
[1] = species: Rattus norvegicus; assay: Activity at NMDA glutamate receptor in rat cerebral cortex at 10 uM
How it was run: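 Inhibition of orthosteric ligand binding to NMDA, AMPA and kainate receptors on rat cerebral cortex membranes, tested up to 10 μM.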

[2] = target: Metabotropic glutamate receptor 8 (Homo sapiens) (UniProt O00222); assay: Agonist activity at human mGlu8 receptor expressed in HEK293 cells co-expressing Gi/Gq assessed as increase in intracellular calcium level at 10 uM after 10 mins by Fluo4-AM dye based fluorescence assay relative to control; type: functional, cell-based
How it was run: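 Human mGluR8 in transiently transfected HEK293 cells loaded with Fluo4-AM. Compound alone was added and fluorescence followed for 10 min. Stimulation is expressed relative to the maximal glutamate response.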

[3] = target: Metabotropic glutamate receptor 1 (Homo sapiens) (UniProt Q13255); assay: Activity at human mGlu1 receptor expressed in HEK293 cells co-expressing Gi/Gq assessed as effect on intracellular calcium level up to 10 uM after 10 mins by Fluo4-AM dye based fluorescence assay; type: functional, cell-based
How it was run: (§1)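 HEK-293 cells transiently expressing the human mGluR with a promiscuous or chimeric G protein were serum-starved 3 h and loaded 1.5 h with 1 μM Fluo4-AM. Compound alone was added in assay buffer, and calcium fluorescence (ex 485/em 525) was recorded for 10 min as agonist readout.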

[4] = target: Metabotropic glutamate receptor 2 (Homo sapiens) (UniProt Q14416); assay: Activity at human mGlu2 receptor expressed in HEK293 cells co-expressing Gi/Gq assessed as effect on intracellular calcium level up to 10 uM after 10 mins by Fluo4-AM dye based fluorescence assay; type: functional, cell-based; how it was run: as §1
[5] = target: Glycogen synthase kinase-3 beta (Homo sapiens) (UniProt P49841); assay: Inhibition of GSK3beta (unknown origin) at 10 uM
[6] = target: Metabotropic glutamate receptor 3 (Homo sapiens) (UniProt Q14832); assay: Activity at human mGlu3 receptor expressed in HEK293 cells co-expressing Gi/Gq assessed as effect on EC20/EC80 glutamate-induced intracellular calcium level up to 10 uM preincubated for 10 mins followed by glutamate addition measured for 3 mins by Fluo4-AM dye based fluorescence assay; type: functional, cell-based
How it was run: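 HEK-293 cells were electroporated with the human mGluR plus a promiscuous or chimeric G protein and cultured 24 h, then serum-starved 3 h. Cells were loaded 1.5 h with 1 μM Fluo4-AM in HBSS/HEPES buffer with probenecid and 0.1% BSA. Compound was added for 10 min, then glutamate at EC20 (PAM) or EC80 (NAM), and fluorescence (ex 485/em 525) was read for 3 min.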

[7] = target: Metabotropic glutamate receptor 4 (Rattus norvegicus) (UniProt P31423); assay: Positive allosteric modulation of rat mGlu4 receptor expressed in HEK293 cells co-expressing Gi/Gq assessed as increase in glutamate-induced calcium flux preincubated for 10 mins followed by glutamate addition measured for 3 mins by Fluo4-AM dye based fluorescence assay relative to control; type: functional, cell-based
[8] = test system: Rattus norvegicus; assay: Protection against 6-OHDA induced parkinsonian motor deficit in Sprague-Dawley rat assessed as increase in slow activity at 30 mg/kg, ip after 28 days post surgery; type: functional, organism-based
How it was run: (§2)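 Adult male Sprague−Dawley rats with bilateral 6-OHDA striatal lesions given compound 30 mg/kg ip or vehicle at T0; spontaneous locomotor activity (active time, slow activity, rearing) counted in 5-min bins versus pre-surgery vehicle; n = 10.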

[9] = test system: Rattus norvegicus; assay: Protection against 6-OHDA induced parkinsonian motor deficit in Sprague-Dawley rat assessed as increase in rearing time at 30 mg/kg, ip after 28 days post surgery; type: functional, organism-based; how it was run: as §2
[10] = Drug uptake in Sprague-Dawley rat brain at 30 mg/kg, ip after 240 mins; type: ADME, organism-based; details: read-out: Drug uptake
[11] = Ratio of drug uptake in Sprague-Dawley rat brain at 30 mg/kg, ip to EC50 for rat mGlu4 receptor expressed in HEK293 cells
How it was run: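 Rats received a single ip or oral dose. Brain concentration was measured 30 min postdose, mean of 3 rats, and divided by the EC50 measured in cell lines overexpressing rat mGluR4.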

[12] = AUC (0 to infinity) in Sprague-Dawley rat at 1 mg/kg, iv administered as single dose by LC-MS/MS analysis; type: ADME, organism-based; design: dose 1 mg/kg, route intravenous, time infinity; details: in vivo
[13] = Protein binding in Sprague-Dawley rat brain at 10 uM by rapid equilibrium dialysis; type: ADME, tissue-based; details: read-out: PB (converted)
[14] = Half life in Sprague-Dawley rat plasma at 10 mg/kg, po administered as single dose by LC-MS/MS analysis; type: ADME, organism-based
How it was run: (§3)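 Single dose ip (10 or 30 mg/kg, rat) or oral (10 mg/kg, rat or mouse); plasma Cmax, Tmax, half-life, AUC0−inf derived; brain concentration and brain/plasma ratio at 30 min postdose. Mean of 3 rats or 2 mice.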

[15] = Ratio of drug level in Sprague-Dawley rat brain to plasma at 10 mg/kg, ip after 30 mins post dose administered as single dose by LC-MS/MS analysis; type: ADME, organism-based; details: read-out: BPR; how it was run: as §3
[16] = AUC (0 to infinity) in Sprague-Dawley rat plasma at 10 mg/kg, po administered as single dose by LC-MS/MS analysis; type: ADME, organism-based; design: dose 10 mg/kg, time infinity, route oral
How it was run: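 Rats given a single oral dose of 10 mg/kg. The first plasma sample was taken at 15 min, and sampling continued to 24 h postdose. Brain was sampled at 30 min. Values are the mean (±SEM) of 3 rats.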

[17] = test system: Brain; assay: Fraction unbound in Sprague-Dawley rat brain at 30 mg/kg, ip after 30 mins; type: ADME, organism-based; details: in vivo, 0.5 h
[18] = Volume of distribution in Sprague-Dawley rat at 1 mg/kg, iv administered as single dose by LC-MS/MS analysis; type: ADME, organism-based; details: in vivo
How it was run: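 Single intravenous dose: rats 1 mg/kg, mice 2 mg/kg. Plasma concentration–time data yielded Cmax, t1/2, AUC0−∞, plasma clearance and volume of distribution. Values are mean ±SEM of 3 animals.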

[19] = AUC (0 to infinity) in Sprague-Dawley rat plasma at 30 mg/kg, ip administered as single dose by LC-MS/MS analysis; type: ADME, organism-based; design: dose 30 mg/kg, time infinity, route intraperitoneal
How it was run: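 Rats dosed ip at 10 or 30 mg/kg. Plasma Cmax, Tmax, half-life and AUC0–inf were determined. Brain concentration was measured 30 min postdose, and brain/plasma ratio was taken at 30 min. Values are the mean (±SEM) of 3 rats.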

[20] = Ratio of drug level in Sprague-Dawley rat brain to plasma at 1 mg/kg, iv after 1 hr post dose administered as single dose by LC-MS/MS analysis; type: ADME, organism-based; details: read-out: BPR
How it was run: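 Single iv dose, 1 mg/kg in rat or 2 mg/kg in mouse; plasma PK parameters derived; brain/plasma ratio taken at 1 h postdose (rat) or 30 min postdose (mouse). Mean of 3 rats; 2 mice for mouse Cmax and brain/plasma.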

[21] = target: Metabotropic glutamate receptor 4 (Rattus norvegicus, UniProt P31423); assay: Positive allosteric modulation of rat mGlu4 receptor expressed in HEK293 cells co-expressing Gi/Gq assessed as increase in glutamate-induced calcium flux preincubated for 10 mins followed by glutamate addition measured for 3 mins by Fluo4-AM dye based fluorescence assay; type: functional, cell-based
[22] = Tmax in Sprague-Dawley rat plasma at 10 mg/kg, po administered as single dose by LC-MS/MS analysis; type: ADME, organism-based
How it was run: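 Single-dose plasma PK after ip (10 or 30 mg/kg) or oral (10 mg/kg) dosing in rats, and oral 10 mg/kg dosing in mice. […] Values are mean ±SEM of 3 rats or 2 mice.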

Sequence of Metabotropic glutamate receptor 8 (Homo sapiens) (O00222 whole entry): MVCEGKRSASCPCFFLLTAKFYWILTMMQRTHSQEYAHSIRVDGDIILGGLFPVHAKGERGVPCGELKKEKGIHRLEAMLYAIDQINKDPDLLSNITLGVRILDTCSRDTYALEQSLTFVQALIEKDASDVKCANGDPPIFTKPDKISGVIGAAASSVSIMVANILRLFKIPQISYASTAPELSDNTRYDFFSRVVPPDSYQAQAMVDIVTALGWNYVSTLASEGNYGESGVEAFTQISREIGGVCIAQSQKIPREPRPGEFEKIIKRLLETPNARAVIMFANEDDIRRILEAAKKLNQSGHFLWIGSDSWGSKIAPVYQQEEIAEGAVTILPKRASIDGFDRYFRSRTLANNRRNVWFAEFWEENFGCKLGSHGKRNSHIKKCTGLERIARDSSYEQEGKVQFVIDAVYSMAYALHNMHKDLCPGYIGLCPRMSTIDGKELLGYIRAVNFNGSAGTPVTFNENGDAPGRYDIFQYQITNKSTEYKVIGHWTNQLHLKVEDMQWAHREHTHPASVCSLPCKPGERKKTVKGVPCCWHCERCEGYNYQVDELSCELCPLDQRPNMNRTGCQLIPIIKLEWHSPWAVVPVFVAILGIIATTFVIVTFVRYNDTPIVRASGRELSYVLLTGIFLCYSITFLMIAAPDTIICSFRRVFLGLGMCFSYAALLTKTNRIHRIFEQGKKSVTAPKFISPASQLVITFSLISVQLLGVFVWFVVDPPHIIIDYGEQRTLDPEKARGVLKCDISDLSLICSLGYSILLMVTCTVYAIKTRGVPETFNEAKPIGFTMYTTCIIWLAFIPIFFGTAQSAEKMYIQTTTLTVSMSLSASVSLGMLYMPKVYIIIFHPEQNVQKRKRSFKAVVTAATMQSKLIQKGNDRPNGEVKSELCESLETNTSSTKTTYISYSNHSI
Sequence of Metabotropic glutamate receptor 3 (Homo sapiens) (Q14832 23-879 limits assumed): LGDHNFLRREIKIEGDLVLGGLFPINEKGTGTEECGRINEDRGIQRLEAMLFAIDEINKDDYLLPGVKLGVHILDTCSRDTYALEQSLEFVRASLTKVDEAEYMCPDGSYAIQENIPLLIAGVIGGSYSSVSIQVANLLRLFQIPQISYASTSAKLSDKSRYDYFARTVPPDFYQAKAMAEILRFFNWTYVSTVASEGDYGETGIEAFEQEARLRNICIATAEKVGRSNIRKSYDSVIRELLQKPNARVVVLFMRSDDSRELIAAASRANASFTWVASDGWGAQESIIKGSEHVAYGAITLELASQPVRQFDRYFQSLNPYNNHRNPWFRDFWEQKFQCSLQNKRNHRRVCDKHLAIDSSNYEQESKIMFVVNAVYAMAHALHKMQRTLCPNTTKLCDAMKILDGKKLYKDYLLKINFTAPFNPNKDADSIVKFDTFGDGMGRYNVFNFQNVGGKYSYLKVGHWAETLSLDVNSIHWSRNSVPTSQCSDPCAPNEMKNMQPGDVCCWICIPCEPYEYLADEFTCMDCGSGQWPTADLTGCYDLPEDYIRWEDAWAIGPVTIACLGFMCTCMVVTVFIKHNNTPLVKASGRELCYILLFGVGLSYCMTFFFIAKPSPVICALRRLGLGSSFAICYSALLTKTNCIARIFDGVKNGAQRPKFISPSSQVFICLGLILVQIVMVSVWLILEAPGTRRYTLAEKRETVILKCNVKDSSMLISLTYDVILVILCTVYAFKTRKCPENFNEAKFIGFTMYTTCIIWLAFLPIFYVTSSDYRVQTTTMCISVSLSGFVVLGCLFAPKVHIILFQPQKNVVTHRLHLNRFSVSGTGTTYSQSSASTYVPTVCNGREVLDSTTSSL
Sequence of Metabotropic glutamate receptor 4 (P31423 whole entry): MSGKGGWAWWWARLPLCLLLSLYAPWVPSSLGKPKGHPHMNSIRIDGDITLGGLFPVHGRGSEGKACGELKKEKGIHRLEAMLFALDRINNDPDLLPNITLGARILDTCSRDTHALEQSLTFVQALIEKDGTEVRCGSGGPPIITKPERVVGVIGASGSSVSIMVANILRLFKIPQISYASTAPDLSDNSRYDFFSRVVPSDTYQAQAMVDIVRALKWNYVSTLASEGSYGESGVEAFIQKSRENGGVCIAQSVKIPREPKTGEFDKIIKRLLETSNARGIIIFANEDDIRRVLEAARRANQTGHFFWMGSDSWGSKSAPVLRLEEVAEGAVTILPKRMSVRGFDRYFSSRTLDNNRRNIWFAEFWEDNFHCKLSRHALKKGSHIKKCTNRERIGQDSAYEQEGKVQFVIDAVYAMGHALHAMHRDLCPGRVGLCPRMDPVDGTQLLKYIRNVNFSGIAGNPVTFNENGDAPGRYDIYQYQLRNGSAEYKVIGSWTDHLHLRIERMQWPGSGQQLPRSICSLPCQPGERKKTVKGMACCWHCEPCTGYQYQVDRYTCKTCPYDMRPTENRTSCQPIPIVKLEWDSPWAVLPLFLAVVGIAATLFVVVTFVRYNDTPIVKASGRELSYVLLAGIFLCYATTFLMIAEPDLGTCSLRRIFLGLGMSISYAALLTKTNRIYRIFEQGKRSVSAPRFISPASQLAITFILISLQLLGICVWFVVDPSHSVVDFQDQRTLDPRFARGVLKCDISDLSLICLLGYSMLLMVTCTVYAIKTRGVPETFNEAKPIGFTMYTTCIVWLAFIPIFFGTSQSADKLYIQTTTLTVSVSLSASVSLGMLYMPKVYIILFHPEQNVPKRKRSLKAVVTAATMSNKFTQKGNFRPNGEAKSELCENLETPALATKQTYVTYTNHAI
Sequence of Metabotropic glutamate receptor 4 (Rattus norvegicus) (P31423 whole entry): as above
Sequence of Glycogen synthase kinase-3 beta (Homo sapiens) (P49841 whole entry, looked up): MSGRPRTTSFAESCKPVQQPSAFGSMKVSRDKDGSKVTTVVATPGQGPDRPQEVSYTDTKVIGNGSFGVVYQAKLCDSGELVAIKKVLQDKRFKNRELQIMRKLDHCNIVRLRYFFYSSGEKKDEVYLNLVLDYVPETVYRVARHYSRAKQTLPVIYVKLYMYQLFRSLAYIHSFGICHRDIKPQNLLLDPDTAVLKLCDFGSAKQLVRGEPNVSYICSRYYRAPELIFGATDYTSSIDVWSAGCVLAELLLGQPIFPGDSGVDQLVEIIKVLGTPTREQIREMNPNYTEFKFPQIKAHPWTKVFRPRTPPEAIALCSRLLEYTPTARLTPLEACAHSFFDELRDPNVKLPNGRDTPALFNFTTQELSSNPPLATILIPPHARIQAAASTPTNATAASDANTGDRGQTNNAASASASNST
Sequence of Metabotropic glutamate receptor 2 (Homo sapiens) (Q14416 19-872 limits assumed): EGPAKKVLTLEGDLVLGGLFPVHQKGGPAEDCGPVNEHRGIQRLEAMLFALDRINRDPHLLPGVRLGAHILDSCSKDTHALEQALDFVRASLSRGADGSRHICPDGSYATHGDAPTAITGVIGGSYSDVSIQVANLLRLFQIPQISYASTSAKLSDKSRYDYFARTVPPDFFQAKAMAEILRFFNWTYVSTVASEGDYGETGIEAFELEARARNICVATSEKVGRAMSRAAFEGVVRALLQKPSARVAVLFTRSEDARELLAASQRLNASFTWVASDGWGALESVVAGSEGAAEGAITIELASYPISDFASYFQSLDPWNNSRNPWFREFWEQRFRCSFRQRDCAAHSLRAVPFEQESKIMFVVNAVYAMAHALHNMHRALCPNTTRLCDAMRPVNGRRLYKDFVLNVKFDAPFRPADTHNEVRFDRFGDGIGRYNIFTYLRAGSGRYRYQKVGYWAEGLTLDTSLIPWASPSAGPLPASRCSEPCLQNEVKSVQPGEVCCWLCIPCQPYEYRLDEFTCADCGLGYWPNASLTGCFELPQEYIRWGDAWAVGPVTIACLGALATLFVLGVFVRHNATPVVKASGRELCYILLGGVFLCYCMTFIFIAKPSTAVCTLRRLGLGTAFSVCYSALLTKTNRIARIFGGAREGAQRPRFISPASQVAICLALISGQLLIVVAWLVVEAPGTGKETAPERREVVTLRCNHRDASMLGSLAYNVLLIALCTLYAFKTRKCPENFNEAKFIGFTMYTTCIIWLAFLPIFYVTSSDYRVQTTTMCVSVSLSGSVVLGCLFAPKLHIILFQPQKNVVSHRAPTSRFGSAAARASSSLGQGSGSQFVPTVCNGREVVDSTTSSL

With `O/N=c1\cc(-c2cc3cccn3cn2)oc2ccc(OCCN3CCOCC3)cc12` [listing 1 of 2 here] the Activity [1] was “inactive”, the Activity [2] was 23% and the Activity [3] was “inactive”. The Activity [4] was “inactive”, the inhibition [5] was “inactive” and the Activity [6] was “inactive”. For the same compound, the Emax [7] was 75%, the Activity [8] was “Active” and the Activity [9] was “Active”.
With `O/N=c1\cc(-c2cc3cccn3cn2)oc2ccc(OCCN3CCOCC3)cc12` [listing 2 of 2 here] the concentration at 4 h [10] was 322 ng/g, the Ratio [11] was 14.5 and the AUC(0-inf) [12] was 0.166 µg·h/mL. It also gave a fraction unbound at 10 µM [13] of 0.0076, a half-life [14] of 7.3 h and a Kp at 0.5 h [15] of 3.1. For the same compound, the AUC(0-inf) [16] was 0.903 µg·h/mL, the “Drug uptake(free)” value [17] was 173 ng/g and the Vd [18] was 6.5 L/kg. It also gave an AUC(0-inf) [19] of 11.3 µg·h/mL, a Kp at 1 h [20] of 3.3 and an EC50 [21] of 0.027 µM. It also gave a Tmax [22] of 0.333 h.
